This is an account of results in ChEMBL document CHEMBL1131449, “4-(trans-4-Methylcyclohexyl)-4-oxobutyric acid (JTT-608). A new class of antidiabetic agent” (1998).

Test [1] relates to Rattus norvegicus. Put plainly: Hypoglycemic activity in fasting rats at a dose of 30 mg/kg po. Format: functional, organism-based. Also on record: dose 30 mg/kg. Put shortly: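 Normal rats, groups of four or five, fasted 16 h, then given vehicle or compound by mouth. Tail-vein blood sampled over 4 h for glucose (hexokinase method) and insulin (two-antibody radioimmunoassay). Comparison to vehicle control by Dunnett's two-tailed test.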

Test [2] concerns Rattus norvegicus. Description: Percent decrease of hyperglycemia at 30 min after glucose loading(1 g/kg ip) relative to vehicle control in rats at dose 100 mg/kg po. Format: functional. Also on record: scale not given: the % may be the effect or the level left. Put shortly:
(§1)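 Normal rats, groups of four to six, fasted 16 h. Glucose given 1 g/kg ip, with oral vehicle or compound. Tail-vein blood glucose measured by the hexokinase method. Value is % reduction of hyperglycemia 30 min after the glucose load versus vehicle control. Dunnett's two-tailed test used.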

Test [3] concerns Rattus norvegicus. Put plainly: Percent decrease of hyperglycemia at 30 min after glucose loading(1 g/kg ip) relative to vehicle control in rats at dose 10 mg/kg po. Also on record: dose 10 mg/kg. Format: functional, organism-based. Summed up:
as §1

Test [4] deals with Rattus norvegicus. Description: Percent decrease of hyperglycemia at 30 min after glucose loading(1 g/kg ip) relative to vehicle control in rats at dose 30 mg/kg po. Type of test: functional. The arrangement: scale not given: the % may be the effect or the level left. Summed up: as §1
In test [5] the test system is Rattus norvegicus. Description: Percent decrease of hyperglycemia at 30 min after glucose loading(1 g/kg ip) relative to vehicle control in rats at dose 100 mg/kg po. Also on record: dose 100 mg/kg. Format: functional, organism-based. Summed up: as §1
Test [6] concerns Rattus norvegicus. Put plainly: Percent decrease of hyperglycemia at 30 min after glucose loading(1 g/kg ip) relative to vehicle control in rats at dose 30 mg/kg po. Type of test: functional, organism-based. Also on record: dose 30 mg/kg. Summed up: as §1
In test [7] the test system is Rattus norvegicus. Description: Percent decrease of hyperglycemia at 30 min after glucose loading(1 g/kg ip) relative to vehicle control in rats at dose 10 mg/kg po. Format: functional. Also on record: scale not given: the % may be the effect or the level left. Summed up:
as §1

Test [8] concerns Rattus norvegicus. Put plainly: Percent decrease of hyperglycemia at 30 min after glucose loading(1 g/kg ip) relative to vehicle control in rats at dose 1 mg/kg po. Type of test: functional, organism-based. Also on record: dose 1 mg/kg. Summed up: as §1
Test [9] deals with Rattus norvegicus. Put plainly: Percent decrease of hyperglycemia at 30 min after glucose loading(1 g/kg ip) relative to vehicle control in rats at dose 3 mg/kg po. Type of test: functional. Also on record: scale not given: the % may be the effect or the level left. Summed up:
as §1

The source made the active and inactive calls. The calls are words filed in the database; no cut-off is given here.

In the case of `C[C@H]1CC[C@@H](C(=O)CCC(=O)O)CC1`, the Effect result with Rattus norvegicus [1] and in the test with Rattus norvegicus [3] was “inactive” throughout. Besides, the Effect in the test on Rattus norvegicus [2] was determined as 44%; in the test on Rattus norvegicus [4] it was 32%.
Regarding `C[C@H]1CC[C@H]([S+]([O-])CCC(=O)O)CC1` (some centres undefined), the Effect result in the test with Rattus norvegicus [5] is “inactive”.
Take `O=C(O)CCC(=O)C1CCCCC1`: the Effect entry in the test with Rattus norvegicus [1] and with Rattus norvegicus [3] was “inactive” throughout. Besides, the figures for the Effect with Rattus norvegicus [2] and in the test with Rattus norvegicus [4] were 26% and 27%, respectively.
For `C[C@H]1CC[C@H](CCCC(=O)O)CC1`, in the test on Rattus norvegicus [5], the Effect result is “inactive”.
On the same count and under the same terms, in the case of `O=C(O)CCC(=O)C1CCCCCC1` it was “inactive”.
As to `CC1(C(=O)CCC(=O)O)CCCCC1`, in the test on Rattus norvegicus [2], the Effect amounted to 28%. In the test on Rattus norvegicus [6], the Effect result was “inactive”.
Consider `C[C@H]1CC[C@H](C(=O)CCC(N)=O)CC1`, for which the Effect entry with Rattus norvegicus [1] and in the test with Rattus norvegicus [3] was “inactive” each time. Also, the Effect in the test on Rattus norvegicus [2] was determined as 47%; with Rattus norvegicus [4] it was 27%.
With `C[C@H]1CC[C@H](C(=O)CCC(=O)O)CC1`, the Effect entry in the test on Rattus norvegicus [1] and in the test on Rattus norvegicus [8] was “inactive” throughout. In addition, the Effect in the test with Rattus norvegicus [2] is recorded as 65%; in the test on Rattus norvegicus [7], 32%; in the test on Rattus norvegicus [9], 24%; in the test on Rattus norvegicus [4] it was 41%.
As for `C[C@H]1CC[C@H](S(=O)(=O)CCC(=O)O)CC1`, in the test on Rattus norvegicus [5], the Effect entry was “inactive”.
With `O=C(O)CCC(=O)C1CCCC1`, the Effect entry with Rattus norvegicus [5] was “inactive”.
For the molecule `CCC[C@H]1CC[C@H](C(=O)CCC(=O)O)CC1`, the Effect entry in the test with Rattus norvegicus [5] was “inactive”.
Still for that read-out and setting: the value for `CC[C@H]1CC[C@H](C(=O)CCC(=O)O)CC1` was “inactive”; that for `CC1CCCCC1C(=O)CCC(=O)O` (centres undefined) was “inactive”; that for `C[C@H]1CC[C@H](C(=O)CCCC(=O)O)CC1` was “inactive”.
Consider `C[C@H]1CC[C@H](C(=O)NCC(=O)O)CC1`, for which the Effect entry in the test with Rattus norvegicus [5] is “inactive”.
With `CC1CCCC(C(=O)CCC(=O)O)C1` (centres undefined), in the test with Rattus norvegicus [2], the Effect was 37%. Moreover, in the test on Rattus norvegicus [6], the Effect entry is “inactive”.
In the test on Rattus norvegicus [2], `CC1(C)CCC(C(=O)CCC(=O)O)CC1` had an Effect of 34%. Besides, in the test on Rattus norvegicus [6], the Effect result was “inactive”.
For `C[C@H]1CC[C@H](C(=O)OCC(=O)O)CC1`, the Effect entry in the test on Rattus norvegicus [5] was “inactive”.
As to `CC(=O)CCC(=O)[C@H]1CC[C@H](C)CC1`, the Effect entry in the test with Rattus norvegicus [1] and in the test on Rattus norvegicus [3] was “inactive” throughout. Further, the Effect in the test on Rattus norvegicus [2] was 31%; with Rattus norvegicus [4] it was 30%.
